{"data": "Experimental data collected from several papers", "medium": "plasma", "note": "Compare with care: the assays were run in different laboratories."}
{"SMILES": "CC(=O)N(C)[C@H]1CCN(C(=O)c2cnc3c(c2)C[C@](C)(c2ccc(F)cc2)N3)C1", "host": "male human", "route": "oral", "dose": "15 mg", "notes": "multiple doses, once daily", "quantity": "AUC(0-inf)", "value": "2.22 µM·h"}
{"SMILES": "CC(C)n1c(C2CCNCC2)nc2c([N+](=O)[O-])c(Br)c(Br)cc21", "host": "human", "route": "oral", "dose": "150 mg", "notes": "patients", "quantity": "AUC(0-t)", "value": "2880 ng·h/mL"}
{"SMILES": "COc1ccc(-c2c(Nc3ccccn3)[nH]c3c(C4=CCCCC4)c(-c4ccccc4)nn3c2=O)cc1", "host": "human", "route": "oral", "dose": "150 mg once daily", "notes": "multiple doses, steady state, patients", "quantity": "AUC(0-t)", "value": "93600 ng·h/mL"}
{"SMILES": "OC[C@H]1O[C@@H](c2cc(Cc3ccc(C4CC4)cc3)c(Cl)c3c2CCO3)[C@H](O)[C@@H](O)[C@@H]1O", "host": "human", "route": "oral", "dose": "0.3 mg", "notes": "single dose, fasted", "quantity": "AUC(0-inf)", "value": "33.3 ng·h/mL"}
{"SMILES": "CC(C)c1nc(N(C)S(C)(=O)=O)nc(-c2ccc(F)cc2)c1/C=C/[C@@H](O)C[C@@H](O)CC(=O)O", "host": "human", "route": "oral", "dose": "10 mg", "notes": "single dose, healthy volunteers", "quantity": "AUC(0-inf)", "value": "36.7 ng·h/mL"}
{"SMILES": "COc1ccc2c(c1)CN(C(=O)CCN1CCC(Cc3ccccc3)CC1)CC[S@@+]2[O-]", "host": "male human", "route": "intravenous", "dose": "0.6 mg/kg", "notes": "healthy volunteers", "quantity": "AUC(0-inf)", "value": "3240 ng·h/mL"}
{"SMILES": "COc1ccc(F)cc1C(=O)NCc1ccc(-c2nn([C@@H](C)C(F)(F)F)c(N)c2C(N)=O)cc1", "host": "human", "route": "oral", "dose": "200 mg", "notes": "single dose, fasted, healthy volunteers", "quantity": "AUC(0-inf)", "value": "85100 ng·h/mL"}
{"SMILES": "N#Cc1cccc(-c2ccc3ncc(-c4cc(F)cc(F)c4)c(N4CCC(N)CC4)c3c2)c1O", "host": "male human", "route": "oral", "dose": "20 mg", "notes": "single dose", "quantity": "AUC", "value": "2360 ng·h/mL"}
{"SMILES": "CC(C)c1nc(N(C)S(C)(=O)=O)nc(-c2ccc(F)cc2)c1/C=C/[C@@H](O)C[C@@H](O)CC(=O)O", "host": "human", "route": "oral", "dose": "10 mg", "quantity": "AUC", "value": "60.3 ng·h/mL"}
{"SMILES": "C=CC(=O)NC1CCN(c2ncc3ncnc(Nc4ccc(Oc5ccc6c(c5)ncn6C)c(C)c4)c3n2)CC1", "host": "male human", "route": "oral", "dose": "60 mg", "notes": "single dose, healthy volunteers", "quantity": "AUC(0-inf)", "value": "14.2 µM·h"}
{"SMILES": "O=C(COc1ccc(Cl)cc1)NC12CC(c3nnc([C@H]4C[C@@H](OC(F)(F)F)C4)o3)(C1)C2", "host": "human", "route": "oral", "dose": "145 mg", "notes": "multiple doses, once daily, steady state, healthy volunteers", "quantity": "AUC", "value": "141 µM·h"}
